An excerpt weighted towards active compounds, which were near 1.2% of everything screened.
DDE Tn6 FP inh – DD(E)-Tn6 binding inhibition, primary FP screen | hit rate 0.21% among 370,000 | P02675 | Fibrin DD(E) TRITC-Tn6 fluorescence polarization displacement | inhibition, % at 8.3 µM;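 active means inhibition above a per-campaign cutoff: mean of compounds within control limits plus 3 SD, cut at about 15% in these data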;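 further: 0% = median of all compound wells on the plate and 100% = blocking peptide control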
Target sequence (P02675 whole entry, looked up): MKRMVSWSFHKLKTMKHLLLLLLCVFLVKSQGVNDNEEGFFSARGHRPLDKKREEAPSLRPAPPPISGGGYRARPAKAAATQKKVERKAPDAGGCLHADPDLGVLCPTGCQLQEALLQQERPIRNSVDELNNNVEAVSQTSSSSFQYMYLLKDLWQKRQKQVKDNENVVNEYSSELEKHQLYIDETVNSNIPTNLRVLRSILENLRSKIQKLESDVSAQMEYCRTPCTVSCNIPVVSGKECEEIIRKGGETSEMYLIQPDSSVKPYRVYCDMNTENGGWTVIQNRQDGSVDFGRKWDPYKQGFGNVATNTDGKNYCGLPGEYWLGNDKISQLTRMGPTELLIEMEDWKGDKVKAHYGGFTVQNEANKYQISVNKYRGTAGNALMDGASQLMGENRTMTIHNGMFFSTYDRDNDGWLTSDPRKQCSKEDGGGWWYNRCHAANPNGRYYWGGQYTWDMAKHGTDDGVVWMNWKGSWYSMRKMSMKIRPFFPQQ
Tn7 DDE FP – inhibitors of Tn7 peptide binding to human fibrin DD(E) | P02675 | FP displacement of FITC-Tn7 peptide from fibrin DD(E); 0% = median of compound wells per plate | inhibition, % at 8.3 µM | hit rate 0.13% among 370,000;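 active means inhibition above the mean of compounds falling within the control limits plus 3 SD of them, cut at about 14% in these data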;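 further: 0% = plate median of compound wells and 100% = 10 µM Aha-Tn7 peptide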
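System: human fibrin DD(E); quantity: Fibrin-DD(E) at 2 µM final; also added: fluorescent Tn7 probe at 0.1 µM; compound dosing: single nominal test concentration of 8.3 µM per compound; schedule: 10 min preincubation, 3 h with tracer, room temperature; detection: fluorescence polarization of the labelled Tn7 tracer; repeats: one replicate per compound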
CRFBP-R2 agonist – CRF-BP/CRF-R2 complex agonism; HEK293 CRF-R2/CRF-BP, calcium dye fluorescence (FLIPR); percent of saturating CRF peptide response; hit rate 0.46% among 350,000; activation, % at 13.2 µM;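 active means activation of at least 50%, plus an integration ratio under a set limit after plate pattern correction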;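 further: plate controls were neutral control wells without compound for no effect and CRF at EC100 for full effect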
CRFR2-BP antag – CRF-BP/CRF-R2 complex antagonism | HEK293 CRF-R2/CRF-BP, CRF-induced calcium fluorescence | inhibition, % at 11.8 µM | hit rate 0.59% among 350,000 | AID 588475;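 active means inhibition of the ligand-induced calcium signal above about 50% at the single tested concentration, limit read from the data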
DDE Tn6 FP ctr – DD(E)-Tn6 binding inhibition, counter-screen | shares compounds with DDE Tn6 FP inh | Fibrin DD(E), TRITC-Tn6 fluorescence polarization displacement; 0% = median of compound wells, not DMSO | inhibition, % at 8.3 µM | hit rate 2% among 680;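 active means inhibition above the mean of test compounds lying between the control limits plus 3 SD of those, cut at about 14% in these data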;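 further: 0% = median of compound wells and 100% = wells with Aha-Tn7 blocking peptide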
DDE Tn6 confirm – DD(E)-Tn6 binding inhibition, FP confirmation. hit rate 10% among 680. FP displacement of TRITC-Tn6 peptide from DD(E); 0% = per-plate median of test wells. shares compounds with DDE Tn6 FP inh. inhibition, % at 8.3 µM;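 active means inhibition above the mean of compounds lying within the control limits plus 3 SD, cut at about 16% in these data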;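 further: 100% = high control wells holding a competing inhibitor peptide at 10 µM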
* hit, by the source's call; nt = no result shown; + = active, no number.

SMILES	DDE Tn6 FP inh	Tn7 DDE FP	CRFBP-R2 agonist	CRFR2-BP antag	DDE Tn6 FP ctr	DDE Tn6 confirm
Cc1noc(C)c1COC(=O)Cc1ccc(Cl)cc1	-3	3	0	6	nt	nt
O=P1(NC2CCCC2)OCC2(CO1)COP(=O)(NC1CCCC1)OC2 (stereo not drawn)	9	2	-1	-18	nt	nt
Cc1ccccc1NS(=O)(=O)c1ccc(OCCNS(C)(=O)=O)cc1	17*	1	23	-33	-8	-13
CN1CCCN(c2cc(-c3ccc4ccccc4c3)nc3ccnn23)CC1	8	-9	nt	nt	nt	nt
COc1cccc(CNC(=O)CN(c2cc(C)cc(C)c2)S(=O)(=O)c2c(C)noc2C)c1	-1	3	0	-13	nt	nt
O=C(COC(=O)c1ccncc1)Nc1ccccc1	7	-8	2	10	nt	nt
C[C@H](CO)N1C[C@H](C)[C@@H](CN(C)S(=O)(=O)c2ccc(F)cc2)Oc2ccc(NC(=O)Nc3ccc(C(F)(F)F)cc3)cc2C1=O	42*	0	3	5	5	4
NC(=O)c1ncn([C@@H]2O[C@H](C(=O)N[C@H](Cc3c[nH]c4ccccc34)C(=O)O)[C@@H](O)[C@H]2O)n1	5	7	nt	nt	nt	nt
CS(=O)(=O)N1CCC[C@]2(CC[C@H](CCC#N)O2)C1	4	3	nt	nt	nt	nt
Cc1cccc(-c2cc(N3CCCN(C)CC3)n3nccc3n2)c1	16*	3	nt	nt	0	8
COc1ccccc1N=Nc1nc(-c2ccccc2)c(-c2ccccc2)[nH]1	21*	-3	-1	2	9	9
COc1cc(/C=C\C(=O)NCc2ccc3c(c2)cc(C)n3C)cc(OC)c1OC	22*	-8	20	-8	10	5
C#CCn1c(S(=O)(=O)Cc2ccccc2Cl)nc(-c2ccccc2)c1-c1ccccc1	16*	-3	6	25	12	8
Cc1nn(-c2ccccc2)cc1C(c1c(N)[nH]c(=S)[nH]c1=O)c1c(N)[nH]c(=S)[nH]c1=O	15*	1	0	-4	-7	-28
CC(C)CCNC(=O)C1CCN(S(=O)(=O)c2ccc3c(c2)CC(C)N3C(=O)C2CC2)CC1 (stereo not drawn)	9	-2	-1	6	nt	nt
COc1ccc(S(=O)(=O)N(C)CC(=O)Nc2ccccc2OC)cc1	23*	6	2	1	5	0
COc1cc(OC)c(OC)cc1/C=C1\CCC/C(=C\c2cc(OC)c(OC)cc2OC)C1=O	-3	1	13	-10	nt	nt
Cc1nc2ccc(N)cc2s1	15*	-2	0	-6	-5	-9
O=c1oc2ccccc2cc1-c1nnc(-c2cccc(Br)c2)o1	6	0	0	22	nt	nt
O=C(NC(Cc1cccc(F)c1)C(=O)O)C1CCCCC1 (stereo not drawn)	16*	-3	0	4	-2	-6
COc1ccc(C(=O)NCc2ccc3c(c2)cc(C)n3C)cc1	19*	-2	47	-21	6	-1
COc1ccc(N)c2c1C(=O)c1ccccc1C2=O	72*	3	0	4	4	58*
COc1cc(NC(=O)C2CCCN(S(=O)(=O)c3cccs3)C2)cc(OC)c1 (stereo not drawn)	2	4	nt	nt	nt	nt
CC1OC(OC2C(CO)OC(OCC3OC(OC(=O)[C@@]45CCC(C)(C)C[C@@H]4C4=CC[C@@H]6[C@@]7(C)CCC(OC8OCC(O)C(O)C8OC8OC(C)C(O)C(O)C8O)[C@@](C)(CO)C7CC[C@@]6(C)[C@]4(C)CC5)C(O)C(O)C3O)C(O)C2O)C(O)C(O)C1O (stereo partly drawn)	-13	-1	2	12	nt	nt
Cc1cc2cc(CNC(=S)Nc3ccc(OC(F)F)cc3)ccc2n1C	20*	4	0	7	7	6
SMILES	DDE Tn6 FP inh	Tn7 DDE FP	CRFBP-R2 agonist	CRFR2-BP antag	DDE Tn6 FP ctr	DDE Tn6 confirm
CN1CC=C2C(C#N)=C(N)C(C#N)(C#N)[C@H](c3cccc(Cl)c3)C2C1 (stereo partly drawn)	18*	-2	18	5	4	-4
O=C(Nc1nnc(SCC(=O)N2CCCC2)s1)C1CC(=O)N(c2ccc(F)cc2)C1 (stereo not drawn)	3	1	0	10	nt	nt
O=C(CCc1ccccc1)N[C@H]1[C@@H](OC(=O)C2CC2)CCC[C@@]12C(=O)N(Cc1ccccc1)c1ccccc12	-3	-6	nt	nt	nt	nt
C/C(=N\NC(=O)c1ccc(-c2ccccc2)cc1)C1C(=O)c2ccccc2C1=O	-12	2	15	41	nt	nt
Cc1nn(CC(=O)NCCCN2CCC(Cc3ccccc3)CC2)c(=O)c2cc(-c3ccccc3)nn12	-5	0	1	-7	nt	nt
O=C1[C@H](Cc2ccccc2)NCCCC[C@H](c2ccco2)N1Cc1ccccc1	2	4	2	30	nt	nt
S=c1[nH]nc(-c2cc(-c3ccccc3)n[nH]2)n1N=Cc1c[nH]c2ccccc12	-4	10	nt	nt	nt	nt
CC1(C(=O)Nc2cnc3ccccc3c2)CCN1C(=O)CC(c1ccccc1)c1ccccc1 (stereo not drawn)	10	5	nt	nt	nt	nt
COc1ccc(NC(=O)C2CCCN2C(=O)NC2CCCCC2)cc1 (stereo not drawn)	17*	1	0	10	0	-5
C[C@@H]1CN([C@@H](C)CO)C(=O)Cc2cc(NC(=O)Nc3ccc(C(F)(F)F)cc3)ccc2O[C@@H]1CN(C)S(=O)(=O)c1ccc(Cl)cc1	32*	0	3	-3	0	12
C[C@@H]1CN([C@H](C)CO)C(=O)CCCn2cc(nn2)CO[C@H]1CN(C)C(=O)c1ccc2ccn(C)c2c1	-6	8	nt	nt	nt	nt
O=C(CSc1ccc(Br)c2cccc(Cl)c12)Nc1ccc(S(=O)(=O)Nc2nccs2)cc1	27*	-1	0	-35	5	0
COC(=O)C[C@@H]1CC[C@@H]2[C@H](COc3ccc(NC(=O)c4ccc(F)c(F)c4)cc3C(=O)N2C)O1	0	-1	nt	nt	nt	nt
CCCCNS(=O)(=O)/C=C/c1ccc(F)cc1CNC(=O)OC(C)(C)C	4	8	nt	nt	nt	nt
O=C1/C(=C/C=C/c2ccccc2)Oc2c1ccc(O)c2CN1CCN(CCO)CC1	-3	0	18	-14	nt	nt
COc1ccc(C2=Nc3ccc(C)cc3C(c3ccccc3)N2CC(=O)NN)cc1 (stereo not drawn)	-9	5	18	-41	nt	nt
CCOc1ccc(S(=O)(=O)NCCC(=O)NCc2ccco2)cc1	-2	3	-2	18	nt	nt
COC(=O)C1CN(C2CCCC2)CCS(=O)(=O)N1Cc1ccc(OC)cc1 (stereo not drawn)	2	5	nt	nt	nt	nt
Cc1cc2cc(CNC(=O)Nc3ccc(Cl)c(Cl)c3)ccc2n1C	96*	-12	0	-5	0	35*
CCN(Cc1ccncc1)C(=O)C(CO)c1ccccc1 (stereo not drawn)	20*	3	-3	11	3	-8
CCc1ccc(S(=O)(=O)Nc2ccc(O)c3c(=O)cc(-c4ccccc4Cl)oc23)cc1	3	1	3	-9	nt	nt
CCN(CC)c1ccc2nc3ccc(N)cc3[n+](-c3ccccc3)c2c1	+	2	2	0	-1	93*
CCOC(=O)C1=C(CNCc2ccc(F)cc2)NC(=O)NC1c1cccc([N+](=O)[O-])c1 (stereo not drawn)	2	-2	4	-28	nt	nt
CCCC1CCC2(CCCN2CCOC(=S)NCc2cccc(C)c2)CC1 (stereo not drawn)	-1	-2	nt	nt	nt	nt
C[C@H]1[C@@H](OC(=O)N2CCOCC2)CC[C@@]23CCCN2C(=O)CCC[C@@H]13	3	0	nt	nt	nt	nt

Assay outcomes from PubChem.
